ChEMBL document CHEMBL2203149, “Carvacrol decreases neuronal excitability by inhibition of voltage-gated sodium channels” (J Nat Prod, 2012)
Each block holds one molecule with its values, some of them ahead of it. Calls of active or inactive are those of the source.

Key:
[1] = species on record: Rattus norvegicus; test: Inhibition of voltage-gated sodium channel of Wistar rat dissociated DRG neuron assessed as inhibition of current induced of voltage-gated sodium current at -100 mV holding potential with 5 sec intervals at 3 mM after 120 secs by patch-clamp recordings
How it was run: (§1)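 Wistar rat DRG neurons dissociated with 1 mg/mL collagenase I (75 min) and 2.5 mg/mL trypsin (15 min) at 37 °C, plated on poly-D-lysine and used 12–48 h later. Whole-cell voltage clamp used 100 ms steps to 0 mV from −100 mV every 5 s, at room temperature. External solution: 20 mM NaCl with TEA, Cs and Cd, pH 7.4. Internal solution: CsCl, pH 7.2. Drug 0.01–10 mM, n = 50 cells, logistic fit.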

[2] = Inhibition of voltage-gated sodium channel of Wistar rat dissociated DRG neuron assessed as inhibition of current induced of voltage-gated sodium current at -100 mV holding potential with 5 sec intervals by patch-clamp recordings; how it was run: as §1
[3] = Effect on action potential in Wistar rat DRG neuron assessed as maximum descendant inclination at 0.3 mM by intracellular recording (reference value: -104.7 +/- 3.6 V/s)
[4] = Effect on action potential in Wistar rat DRG neuron assessed as maximum ascendant inclination at 0.6 mM after 12 to 48 hrs by patch-clamp recordings (reference value: 151.2 +/- 6.2 V/s); assay type: functional
[5] = Effect on action potential in Wistar rat DRG neuron assessed as maximum descendant inclination at 1 mM by intracellular recording (reference value: -104.7 +/- 3.6 V/s)
[6] = Effect on action potential in Wistar rat DRG neuron assessed as maximum ascendant inclination at 0.3 mM after 12 to 48 hrs by patch-clamp recordings (reference value: 151.2 +/- 6.2 V/s); assay type: functional
[7] = test system: Sciatic nerve; test: Reduction in peak-to-peak amplitude of compound action potential in Wistar rat sciatic nerve at 1 mM after 180 mins by electrophysiology; assay type: functional, tissue-based
How it was run: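 Sciatic nerve from Wistar rats (200–300 g, both sexes) held in a moist chamber, with a 15–20 mm segment immersed in Locke's solution that carried the drug (DMSO ≤0.2% v/v). One end was stimulated and evoked CAPs were recorded 40–50 mm away. Exposure lasted 180 min and began after at least 30 min of stable amplitude. Read-out was peak-to-peak amplitude, at 18–22 °C, n = 5, followed by 180 min washout.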

[8] = Effect on action potential in Wistar rat DRG neuron assessed as input resistance at 0.1 mM after 12 to 48 hrs by patch-clamp recordings (reference value: 25.5 +/- 2.1 Momega); assay type: functional
[9] = […] of Wistar rat sciatice nerve fiber excitability assessed as increase in rheobase at 0.6 mM (reference value: 3.30 +/- 0.06 V); assay type: functional
[10] = Effect on action potential in Wistar rat DRG neuron assessed as maximum descendant inclination at 0.6 mM by intracellular recording (reference value: -104.7 +/- 3.6 V/s)
[11] = Effect on action potential in Wistar rat DRG neuron assessed as resting potential at 1 mM after 12 to 48 hrs by patch-clamp recordings (reference value: -60 +/- 1.1 mV); assay type: functional
[12] = Effect on action potential in Wistar rat DRG neuron assessed as resting potential at 3 mM after 12 to 48 hrs by patch-clamp recordings (reference value: -60 +/- 1.1 mV); assay type: functional
[13] = Effect on action potential in Wistar rat DRG neuron assessed as resting potential at 0.1 mM after 12 to 48 hrs by patch-clamp recordings (reference value: -60 +/- 1.1 mV); assay type: functional
[14] = Effect on action potential in Wistar rat DRG neuron assessed as maximum ascendant inclination at 0.03 mM after 12 to 48 hrs by patch-clamp recordings (reference value: 151.2 +/- 6.2 V/s); assay type: functional
[15] = Effect on action potential in Wistar rat DRG neuron assessed as maximum ascendant inclination at 3 mM after 12 to 48 hrs by patch-clamp recordings (reference value: 151.2 +/- 6.2 V/s); assay type: functional
[16] = test system: Sciatic nerve; test: Reduction in peak-to-peak amplitude of compound action potential in Wistar rat sciatic nerve at 1 mM after 180 mins and measured after 180 mins washout by electrophysiology; assay type: functional, tissue-based
How it was run: (§2)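 Evoked compound action potentials in Wistar rat sciatic nerve, recorded 40–50 mm from the stimulating electrodes and sampled at 20 kHz. The segment was bathed in Locke's solution carrying the drug (0.03–1 mM) after at least 30 min of stable amplitude. Exposure lasted 180 min, then 180 min washout. Peak-to-peak amplitude, n = 5 per concentration; IC50 from a logistic fit at 180 min.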

[17] = Effect on action potential in Wistar rat DRG neuron assessed as amplitude reduction at 3 mM after 12 to 48 hrs by patch-clamp recordings (reference value: 79 +/- 1.3 mV); assay type: functional
[18] = Effect on action potential in Wistar rat DRG neuron assessed as duration at half maximal amplitute at 3 mM by intracellular recording (reference value: 1.6 +/- 0.1 ms)
[19] = Effect on action potential in Wistar rat DRG neuron assessed as duration at half maximal amplitute at 0.6 mM after 12 to 48 hrs by patch-clamp recordings (reference value: 1.6 +/- 0.1 ms); assay type: functional
[20] = Effect on action potential in Wistar rat DRG neuron assessed as amplitude reduction at 0.03 mM after 12 to 48 hrs by patch-clamp recordings (reference value: 79 +/- 1.3 mV); assay type: functional
[21] = Effect on action potential in Wistar rat DRG neuron assessed as duration at half maximal amplitute at 1 mM by intracellular recording (reference value: 1.6 +/- 0.1 ms)
[22] = Effect on action potential in Wistar rat DRG neuron assessed as amplitude reduction at 1 mM after 12 to 48 hrs by patch-clamp recordings (reference value: 79 +/- 1.3 mV); assay type: functional
[23] = Effect on action potential in Wistar rat DRG neuron assessed as resting potential at 0.3 mM after 12 to 48 hrs by patch-clamp recordings (reference value: -60 +/- 1.1 mV); assay type: functional
[24] = Effect on action potential in Wistar rat DRG neuron assessed as elevation in current threshold levels at 0.03 to 3 mM after 12 to 48 hrs by intracellular recordings relative to control
[25] = Effect on action potential in Wistar rat DRG neuron assessed as maximum descendant inclination at 3 mM after 12 to 48 hrs by patch-clamp recordings (reference value: -104.7 +/- 3.6 V/s); assay type: functional
[26] = test system: Sciatic nerve; test: Reduction in peak-to-peak amplitude of compound action potential in Wistar rat sciatic nerve at 0.3 mM after 180 mins by electrophysiology; assay type: functional, tissue-based; how it was run: as §2
[27] = test system: Sciatic nerve; test: Inhibition of first component amplitude of compound action potential in Wistar rat Aalpha sciatic nerve after 180 mins by electrophysiology; assay type: functional, tissue-based; how it was run: as §2
[28] = Effect on action potential in Wistar rat DRG neuron assessed as maximum descendant inclination at 0.03 mM by intracellular recording (reference value: -104.7 +/- 3.6 V/s)
[29] = Reduction in amplitude of compound action potential in bullfrog sciatic nerve at 0.5 mM after 15 mins by electrophysiology; assay type: functional, Rana catesbeiana; conditions: Aquarana catesbeiana, 0.25 h
[30] = Effect on action potential in Wistar rat DRG neuron assessed as duration at half maximal amplitute at 0.3 mM after 12 to 48 hrs by patch-clamp recordings (reference value: 1.6 +/- 0.1 ms); assay type: functional
[31] = Blockade of action potential in Wistar rat DRG neuron after 12 to 48 hrs by intracellular recordings
[32] = Effect on action potential in Wistar rat DRG neuron assessed as maximum descendant inclination at 0.1 mM by intracellular recording (reference value: -104.7 +/- 3.6 V/s)
[33] = Effect on action potential in Wistar rat DRG neuron assessed as input resistance at 3 mM after 12 to 48 hrs by patch-clamp recordings (reference value: 25.5 +/- 2.1 Momega); assay type: functional
[34] = Effect on action potential in Wistar rat DRG neuron assessed as duration at half maximal amplitute at 0.1 mM after 12 to 48 hrs by patch-clamp recordings (reference value: 1.6 +/- 0.1 ms); assay type: functional
[35] = Effect on action potential in Wistar rat DRG neuron assessed as maximum ascendant inclination at 1 mM after 12 to 48 hrs by patch-clamp recordings (reference value: 151.2 +/- 6.2 V/s); assay type: functional
[36] = Effect on action potential in Wistar rat DRG neuron assessed as resting potential at 0.03 mM after 12 to 48 hrs by patch-clamp recordings (reference value: -60 +/- 1.1 mV); assay type: functional
[37] = species on record: Rattus norvegicus; test: Inhibition of voltage-gated sodium channel of […] rat dissociated DRG neuron assessed as inhibition of current induced of voltage-gated sodium current at holding potential by patch-clamp recordings; conditions: concentration not given here
[38] = […] of Wistar rat sciatice nerve fiber excitability assessed as increase in chronaxy measured as time at 0.6 mM (reference value: 59.6 +/- 1.2 microsec); assay type: functional
[39] = Effect on action potential in Wistar rat DRG neuron assessed as input resistance at 0.6 mM after 12 to 48 hrs by patch-clamp recordings (reference value: 25.5 +/- 2.1 Momega); assay type: functional
[40] = test system: Sciatic nerve; test: Reduction in peak-to-peak amplitude of compound action potential in Wistar rat sciatic nerve after 180 mins by electrophysiology; assay type: functional, tissue-based; conditions: 3 h; how it was run: as §2
[41] = Effect on action potential in Wistar rat DRG neuron assessed as resting potential at 0.6 mM after 12 to 48 hrs by patch-clamp recordings (reference value: -60 +/- 1.1 mV); assay type: functional
[42] = test system: Sciatic nerve; test: Inhibition of second component amplitude of compound action potential in Wistar rat Abeta and Agamma sciatic nerve within 60 mins by electrophysiology; assay type: functional, tissue-based; how it was run: as §2
[43] = Effect on action potential in Wistar rat DRG neuron assessed as input resistance at 1 mM after 12 to 48 hrs by patch-clamp recordings (reference value: 25.5 +/- 2.1 Momega); assay type: functional
[44] = Effect on action potential in Wistar rat DRG neuron assessed as amplitude reduction at 0.6 mM after 12 to 48 hrs by patch-clamp recordings (reference value: 79 +/- 1.3 mV); assay type: functional
[45] = Reduction in amplitude of compound action potential in frog sciatic nerve by electrophysiology; assay type: functional, tissue-based, Anura
[46] = Effect on action potential in Wistar rat DRG neuron assessed as input resistance at 0.03 mM after 12 to 48 hrs by patch-clamp recordings (reference value: 25.5 +/- 2.1 Momega); assay type: functional
[47] = Effect on action potential in Wistar rat DRG neuron assessed as input resistance at 0.3 mM after 12 to 48 hrs by patch-clamp recordings (reference value: 25.5 +/- 2.1 Momega); assay type: functional
[48] = Effect on action potential in Wistar rat DRG neuron assessed as maximum ascendant inclination at 0.1 mM after 12 to 48 hrs by patch-clamp recordings (reference value: 151.2 +/- 6.2 V/s); assay type: functional
[49] = Effect on action potential in Wistar rat DRG neuron assessed as amplitude reduction at 0.1 mM after 12 to 48 hrs by patch-clamp recordings (reference value: 79 +/- 1.3 mV); assay type: functional
[50] = Effect on action potential in Wistar rat DRG neuron assessed as amplitude reduction at 0.3 mM after 12 to 48 hrs by patch-clamp recordings (reference value: 79 +/- 1.3 mV); assay type: functional
[51] = Effect on action potential in Wistar rat DRG neuron assessed as duration at half maximal amplitute at 0.03 mM after 12 to 48 hrs by patch-clamp recordings (reference value: 1.6 +/- 0.1 ms); assay type: functional

inhibition [1]: Active
IC50 [2]: 370 µM
IC50 [31]: 360 µM
inhibition [37]: 70%
IC50 [40]: 500 µM
IC50 [45]: 500 µM
SMILES: Cc1ccc(C(C)C)cc1O [CARVACROL]
Activity [3]: -62.7 V/s
Activity [4]: 56.5 V/s
Activity [5]: -4.5 V/s
Activity [6]: 84.4 V/s
inhibition [7]: Active
Activity [8]: 26.7 MΩ
Activity [9]: 4.16 V
Activity [10]: -48 V/s
Activity [11]: -60.2 mV
Activity [12]: -57.5 mV
Activity [13]: -60.2 mV
Activity [14]: 128.6 V/s
Activity [15]: 0 V/s
inhibition [16]: inactive
Activity [17]: 0 mV
Time [18]: 0 ms
Time [19]: 0.6 ms
Activity [20]: 77 mV
Time [21]: 0.2 ms
Activity [22]: 4.2 mV
Activity [23]: -59.7 mV
Activity [24]: 62.4%
Activity [25]: 0 V/s
inhibition [26]: inactive
inhibition [27]: Active
Activity [28]: -102.2 V/s
inhibition at 500 µM [29]: 50%
Time [30]: 0.9 ms
Activity [32]: -78.9 V/s
Activity [33]: 20.8 MΩ
Time [34]: 1.5 ms
Activity [35]: 4.4 V/s
Activity [36]: -62.6 mV
Time [38]: 75 microsec
Activity [39]: 23.3 MΩ
Activity [41]: -60.2 mV
inhibition [42]: Active
Activity [43]: 26.3 MΩ
Activity [44]: 32.1 mV
Activity [46]: 29.3 MΩ
Activity [47]: 27.1 MΩ
Activity [48]: 94.8 V/s
Activity [49]: 53.9 mV
Activity [50]: 43.9 mV
Time [51]: 1.6 ms

IC50 [45]: 740 µM
SMILES: CCN(CC)CC(=O)Nc1c(C)cccc1C [LIDOCAINE]
inhibition at 500 µM [29]: 46%
